Measured values: ChEMBL document CHEMBL4270664 (J Med Chem, 2018)

Legend:
[1] = molecular target: T1, Tyrosine-protein kinase Mer (Homo sapiens) (UniProt Q12866); settings: 100 nM
T1 sequence (whole entry): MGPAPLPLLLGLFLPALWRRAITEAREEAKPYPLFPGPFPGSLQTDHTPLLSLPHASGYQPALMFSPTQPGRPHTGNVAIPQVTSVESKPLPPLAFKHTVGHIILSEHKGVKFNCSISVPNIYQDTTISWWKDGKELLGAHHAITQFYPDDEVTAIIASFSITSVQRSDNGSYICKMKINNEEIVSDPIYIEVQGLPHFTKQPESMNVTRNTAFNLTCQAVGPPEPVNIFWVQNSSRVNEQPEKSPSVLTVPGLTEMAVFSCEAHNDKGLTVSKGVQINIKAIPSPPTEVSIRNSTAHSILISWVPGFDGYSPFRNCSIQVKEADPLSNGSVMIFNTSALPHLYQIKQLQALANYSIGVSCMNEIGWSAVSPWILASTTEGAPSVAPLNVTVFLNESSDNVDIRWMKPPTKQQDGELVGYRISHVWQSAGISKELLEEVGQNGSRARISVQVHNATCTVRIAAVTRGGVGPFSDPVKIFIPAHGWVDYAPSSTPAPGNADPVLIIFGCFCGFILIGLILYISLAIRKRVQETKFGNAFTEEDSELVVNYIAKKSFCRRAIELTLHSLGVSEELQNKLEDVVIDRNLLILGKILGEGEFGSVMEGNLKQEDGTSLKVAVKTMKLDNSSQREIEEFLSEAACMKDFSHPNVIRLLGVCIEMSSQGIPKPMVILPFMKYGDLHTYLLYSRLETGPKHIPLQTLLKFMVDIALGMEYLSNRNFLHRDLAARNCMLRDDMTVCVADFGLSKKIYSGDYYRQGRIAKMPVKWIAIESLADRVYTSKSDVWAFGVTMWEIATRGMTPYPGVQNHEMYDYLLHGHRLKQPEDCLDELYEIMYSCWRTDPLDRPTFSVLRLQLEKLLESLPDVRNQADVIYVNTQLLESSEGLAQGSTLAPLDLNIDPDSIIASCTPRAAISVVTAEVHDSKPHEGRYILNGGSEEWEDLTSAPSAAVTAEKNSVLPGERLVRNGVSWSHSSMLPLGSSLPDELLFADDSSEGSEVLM

[2] = Half life in mouse at 3 mg/kg, iv; format: ADME, organism-based; settings: in vivo
Summary of the method: (§1)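 Mice were dosed at 3 mg/kg intravenously, with plasma sampled at 6 time points and n = 2 mice per time point.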

[3] = Cmax in mouse at 3 mg/kg, iv; format: ADME, organism-based; parameters: dose 3 mg/kg, route intravenous; settings: in vivo
Summary of the method: as §1

[4] = AUClast in mouse at 3 mg/kg, iv; format: ADME, organism-based; parameters: dose 3 mg/kg, time 0 - last, route intravenous; settings: in vivo
Summary of the method: as §1

[5] = Clearance in mouse at 3 mg/kg, iv; format: ADME, organism-based; settings: in vivo
Summary of the method: as §1

[6] = Oral bioavailability in mouse at 3 mg/kg; format: ADME, organism-based; settings: in vivo
Summary of the method: (§2)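 Mice were dosed at 3 mg/kg by oral or intraperitoneal route in an extended PK study. Oral bioavailability was derived against the iv route.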

[7] = Cmax in mouse at 3 mg/kg, po; format: ADME, organism-based; parameters: dose 3 mg/kg, route oral; settings: in vivo
Summary of the method: as §2

[8] = Cmax in mouse at 3 mg/kg, ip; format: ADME, organism-based; parameters: dose 3 mg/kg, route intraperitoneal; settings: in vivo
Summary of the method: as §2

[9] = Half life in mouse at 3 mg/kg, ip; format: ADME, organism-based; settings: in vivo
Summary of the method: as §2

[10] = molecular target: High affinity nerve growth factor receptor (Homo sapiens, UniProt P04629); assay: Inhibition of N-terminal GST-tagged human TRKA cytoplasmic domain (436 to 790 end residues) expressed in baculovirus expression system using fluorecence-labeled substrate by MCE assay
High affinity nerve growth factor receptor, sequence (P04629 whole entry, the tested form may be a part): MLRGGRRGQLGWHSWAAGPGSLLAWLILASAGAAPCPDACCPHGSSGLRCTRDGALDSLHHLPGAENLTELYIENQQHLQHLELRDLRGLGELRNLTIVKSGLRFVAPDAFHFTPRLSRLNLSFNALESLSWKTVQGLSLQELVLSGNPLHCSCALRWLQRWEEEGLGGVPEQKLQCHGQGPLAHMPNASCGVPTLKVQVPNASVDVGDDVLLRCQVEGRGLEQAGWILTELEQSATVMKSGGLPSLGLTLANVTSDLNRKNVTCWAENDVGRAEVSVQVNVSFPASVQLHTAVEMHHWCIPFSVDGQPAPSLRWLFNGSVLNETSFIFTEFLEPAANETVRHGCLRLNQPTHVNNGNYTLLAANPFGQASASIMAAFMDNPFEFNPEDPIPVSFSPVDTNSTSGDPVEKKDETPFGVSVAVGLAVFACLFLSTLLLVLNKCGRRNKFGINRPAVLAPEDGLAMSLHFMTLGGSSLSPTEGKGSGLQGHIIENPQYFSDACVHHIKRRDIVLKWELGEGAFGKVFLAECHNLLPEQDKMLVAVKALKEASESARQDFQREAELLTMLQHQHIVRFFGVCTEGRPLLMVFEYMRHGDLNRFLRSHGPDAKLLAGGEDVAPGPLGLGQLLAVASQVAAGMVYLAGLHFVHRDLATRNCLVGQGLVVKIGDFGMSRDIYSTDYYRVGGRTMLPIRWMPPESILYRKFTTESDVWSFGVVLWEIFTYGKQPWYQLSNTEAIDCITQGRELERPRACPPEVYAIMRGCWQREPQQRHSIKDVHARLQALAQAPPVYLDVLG

[11] = molecular target: NT-3 growth factor receptor (Homo sapiens, UniProt Q16288); assay: Inhibition of N-terminal GST-tagged human TRKC cytoplasmic domain (456 to 825 end residues) expressed in baculovirus expression system using fluorecence-labeled substrate by MCE assay
NT-3 growth factor receptor, sequence (Q16288 whole entry, the tested form may be a part): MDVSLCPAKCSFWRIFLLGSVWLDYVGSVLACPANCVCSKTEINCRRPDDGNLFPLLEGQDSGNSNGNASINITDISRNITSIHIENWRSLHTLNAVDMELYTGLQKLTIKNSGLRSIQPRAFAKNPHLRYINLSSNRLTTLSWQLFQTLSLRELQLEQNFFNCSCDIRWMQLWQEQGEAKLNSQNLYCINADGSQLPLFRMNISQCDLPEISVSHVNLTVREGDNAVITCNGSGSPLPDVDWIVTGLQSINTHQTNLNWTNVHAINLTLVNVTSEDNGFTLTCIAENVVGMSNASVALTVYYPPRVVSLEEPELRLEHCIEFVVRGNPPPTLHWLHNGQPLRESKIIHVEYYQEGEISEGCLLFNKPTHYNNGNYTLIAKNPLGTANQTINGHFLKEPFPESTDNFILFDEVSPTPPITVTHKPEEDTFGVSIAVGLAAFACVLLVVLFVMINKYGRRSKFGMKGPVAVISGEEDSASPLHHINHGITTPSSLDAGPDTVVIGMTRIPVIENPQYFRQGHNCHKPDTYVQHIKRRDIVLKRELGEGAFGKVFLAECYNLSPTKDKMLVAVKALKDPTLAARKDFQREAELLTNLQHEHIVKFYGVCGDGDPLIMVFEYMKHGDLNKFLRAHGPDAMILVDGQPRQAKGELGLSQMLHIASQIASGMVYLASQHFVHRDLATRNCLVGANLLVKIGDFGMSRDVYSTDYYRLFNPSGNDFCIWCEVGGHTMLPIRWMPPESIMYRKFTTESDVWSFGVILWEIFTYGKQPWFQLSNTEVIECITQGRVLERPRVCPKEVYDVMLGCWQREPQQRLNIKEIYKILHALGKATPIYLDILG

[12] = molecular target: Serine/threonine-protein kinase SIK2 (Homo sapiens, UniProt Q9H0K1); assay: Inhibition of N-terminal GST-tagged full length human QIK (1 to 926 end residues) expressed in baculovirus expression system using fluorecence-labeled substrate by MCE assay
Serine/threonine-protein kinase SIK2, sequence (Q9H0K1 whole entry): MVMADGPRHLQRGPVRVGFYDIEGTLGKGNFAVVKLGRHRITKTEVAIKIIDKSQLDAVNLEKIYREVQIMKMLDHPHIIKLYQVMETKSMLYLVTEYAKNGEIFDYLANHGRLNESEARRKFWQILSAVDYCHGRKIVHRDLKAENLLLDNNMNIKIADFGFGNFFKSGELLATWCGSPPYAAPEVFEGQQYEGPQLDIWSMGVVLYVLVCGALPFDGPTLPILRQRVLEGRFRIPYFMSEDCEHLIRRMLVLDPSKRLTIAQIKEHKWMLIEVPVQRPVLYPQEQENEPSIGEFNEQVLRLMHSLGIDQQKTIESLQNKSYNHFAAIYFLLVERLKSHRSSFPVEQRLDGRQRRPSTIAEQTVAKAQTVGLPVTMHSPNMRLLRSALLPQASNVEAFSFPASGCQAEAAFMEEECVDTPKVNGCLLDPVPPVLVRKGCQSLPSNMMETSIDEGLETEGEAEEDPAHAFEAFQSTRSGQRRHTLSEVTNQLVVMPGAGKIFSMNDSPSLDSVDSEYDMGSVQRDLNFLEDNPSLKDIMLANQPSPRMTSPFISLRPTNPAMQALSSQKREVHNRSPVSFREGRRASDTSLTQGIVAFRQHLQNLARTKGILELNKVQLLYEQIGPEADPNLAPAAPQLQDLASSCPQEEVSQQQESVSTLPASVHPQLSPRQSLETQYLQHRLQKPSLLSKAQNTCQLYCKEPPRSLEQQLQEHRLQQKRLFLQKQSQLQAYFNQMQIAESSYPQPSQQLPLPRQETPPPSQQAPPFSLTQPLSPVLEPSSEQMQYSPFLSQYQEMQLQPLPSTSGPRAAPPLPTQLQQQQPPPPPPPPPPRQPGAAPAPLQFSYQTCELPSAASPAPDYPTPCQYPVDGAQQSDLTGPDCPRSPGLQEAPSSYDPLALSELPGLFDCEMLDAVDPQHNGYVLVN

[13] = molecular target: STE20-like serine/threonine-protein kinase (Homo sapiens, UniProt Q9H2G2); assay: Inhibition of N-terminal GST-tagged full length human SLK (1 to 1152 end residues) expressed in baculovirus expression system using fluorecence-labeled substrate by MCE assay
STE20-like serine/threonine-protein kinase, sequence (Q9H2G2 whole entry): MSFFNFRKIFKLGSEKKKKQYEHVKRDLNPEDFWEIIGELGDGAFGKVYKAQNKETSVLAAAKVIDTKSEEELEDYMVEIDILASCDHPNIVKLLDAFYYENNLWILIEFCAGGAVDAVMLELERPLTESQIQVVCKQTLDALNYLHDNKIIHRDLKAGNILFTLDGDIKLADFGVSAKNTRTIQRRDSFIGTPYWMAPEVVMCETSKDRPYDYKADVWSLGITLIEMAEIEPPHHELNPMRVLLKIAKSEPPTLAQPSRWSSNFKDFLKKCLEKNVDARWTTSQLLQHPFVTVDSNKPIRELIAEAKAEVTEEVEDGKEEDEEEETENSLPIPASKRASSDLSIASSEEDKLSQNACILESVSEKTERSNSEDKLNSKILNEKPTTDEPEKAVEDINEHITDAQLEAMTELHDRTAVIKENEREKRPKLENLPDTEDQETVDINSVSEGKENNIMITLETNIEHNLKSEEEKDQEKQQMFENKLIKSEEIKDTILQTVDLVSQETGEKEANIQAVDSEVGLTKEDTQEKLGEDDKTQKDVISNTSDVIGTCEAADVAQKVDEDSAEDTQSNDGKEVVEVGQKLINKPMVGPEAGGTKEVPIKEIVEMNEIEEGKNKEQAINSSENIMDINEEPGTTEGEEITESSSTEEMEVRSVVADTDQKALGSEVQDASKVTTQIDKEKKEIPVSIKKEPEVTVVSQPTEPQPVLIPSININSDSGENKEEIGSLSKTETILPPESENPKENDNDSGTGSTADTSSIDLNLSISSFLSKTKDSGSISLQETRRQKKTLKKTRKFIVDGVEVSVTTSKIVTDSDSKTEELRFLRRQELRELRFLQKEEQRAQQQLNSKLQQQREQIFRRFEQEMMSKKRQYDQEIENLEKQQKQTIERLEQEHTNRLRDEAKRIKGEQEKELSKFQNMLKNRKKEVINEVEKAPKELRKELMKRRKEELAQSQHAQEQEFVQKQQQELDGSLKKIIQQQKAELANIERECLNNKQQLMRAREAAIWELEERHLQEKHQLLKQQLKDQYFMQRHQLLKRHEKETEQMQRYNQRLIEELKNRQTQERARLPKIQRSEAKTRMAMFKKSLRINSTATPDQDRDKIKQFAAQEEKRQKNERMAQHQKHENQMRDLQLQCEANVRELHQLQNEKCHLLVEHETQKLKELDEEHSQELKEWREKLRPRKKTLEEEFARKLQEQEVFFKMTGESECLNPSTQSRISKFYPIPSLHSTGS

[14] = molecular target: T2, NUAK family SNF1-like kinase 1 (Homo sapiens, UniProt O60285); assay: Inhibition of N-terminal GST-tagged full length human NuaK1 (1 to 661 end residues) expressed in baculovirus expression system using fluorecence-labeled substrate by MCE assay
T2 sequence (O60285 whole entry): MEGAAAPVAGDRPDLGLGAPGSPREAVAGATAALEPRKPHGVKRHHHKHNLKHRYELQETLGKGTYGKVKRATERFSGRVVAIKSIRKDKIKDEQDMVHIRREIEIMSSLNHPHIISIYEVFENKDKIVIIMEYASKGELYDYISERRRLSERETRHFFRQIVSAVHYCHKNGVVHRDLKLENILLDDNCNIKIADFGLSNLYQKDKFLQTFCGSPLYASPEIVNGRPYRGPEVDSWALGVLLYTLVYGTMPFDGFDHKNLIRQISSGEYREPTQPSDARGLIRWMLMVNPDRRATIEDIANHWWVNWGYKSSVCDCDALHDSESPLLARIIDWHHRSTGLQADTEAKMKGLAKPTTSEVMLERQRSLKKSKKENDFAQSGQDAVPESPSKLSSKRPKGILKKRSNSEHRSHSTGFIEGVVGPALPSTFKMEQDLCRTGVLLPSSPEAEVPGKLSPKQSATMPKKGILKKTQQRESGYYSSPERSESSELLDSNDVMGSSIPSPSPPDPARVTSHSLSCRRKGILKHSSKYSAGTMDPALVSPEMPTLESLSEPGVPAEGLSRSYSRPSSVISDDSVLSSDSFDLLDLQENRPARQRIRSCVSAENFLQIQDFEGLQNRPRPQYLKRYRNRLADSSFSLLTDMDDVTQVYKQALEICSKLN

[15] = molecular target: Mast/stem cell growth factor receptor Kit (Homo sapiens, UniProt P10721); assay: Inhibition of N-terminal GST-tagged human KIT cytoplasmic domain (544 to 976 end residues) expressed in baculovirus expression system using fluorecence-labeled substrate by MCE assay
Mast/stem cell growth factor receptor Kit, sequence (P10721 whole entry, the tested form may be a part): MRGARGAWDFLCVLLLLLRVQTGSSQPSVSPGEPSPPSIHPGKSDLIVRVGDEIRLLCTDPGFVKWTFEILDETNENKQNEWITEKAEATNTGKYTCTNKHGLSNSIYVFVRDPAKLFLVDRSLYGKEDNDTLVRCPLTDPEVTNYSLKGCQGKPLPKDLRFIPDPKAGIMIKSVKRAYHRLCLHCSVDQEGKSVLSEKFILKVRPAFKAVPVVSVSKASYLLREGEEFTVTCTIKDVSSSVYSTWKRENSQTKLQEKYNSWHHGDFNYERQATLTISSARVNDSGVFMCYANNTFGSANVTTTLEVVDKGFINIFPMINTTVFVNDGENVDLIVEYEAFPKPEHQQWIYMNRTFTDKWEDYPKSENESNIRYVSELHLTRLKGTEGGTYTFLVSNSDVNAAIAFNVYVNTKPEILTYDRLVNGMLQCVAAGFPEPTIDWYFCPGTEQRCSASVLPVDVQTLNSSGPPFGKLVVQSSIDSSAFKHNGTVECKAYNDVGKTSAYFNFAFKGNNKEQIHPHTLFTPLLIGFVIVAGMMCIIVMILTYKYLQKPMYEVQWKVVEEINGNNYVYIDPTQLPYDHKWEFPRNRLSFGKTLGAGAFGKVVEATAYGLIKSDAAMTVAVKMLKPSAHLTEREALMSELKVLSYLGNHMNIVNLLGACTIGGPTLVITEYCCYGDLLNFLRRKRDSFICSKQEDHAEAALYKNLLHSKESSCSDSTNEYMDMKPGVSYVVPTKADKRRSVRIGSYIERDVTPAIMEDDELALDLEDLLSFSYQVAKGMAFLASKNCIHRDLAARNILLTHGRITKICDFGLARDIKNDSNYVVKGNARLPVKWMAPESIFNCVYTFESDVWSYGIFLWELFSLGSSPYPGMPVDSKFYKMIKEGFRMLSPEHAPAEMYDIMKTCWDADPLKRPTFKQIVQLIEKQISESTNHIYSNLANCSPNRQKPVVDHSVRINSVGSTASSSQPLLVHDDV

[16] = Tmax in NSG mouse xenografted with human 697 cells at 30 mg/kg, ip administered as single dose; format: ADME, organism-based; settings: in vivo
[17] = Half life in NSG mouse xenografted with human 697 cells at 30 mg/kg, ip administered as single dose; format: ADME, organism-based; settings: in vivo
Mus musculus = species on record: Mus musculus; assay: animal or person; settings: Mus musculus, 697, ip, 10 min, read-out: INH

CCCCNc1ncc2c(-c3ccc(CN4CCN(C)CC4)cc3)cn([C@H]3CC[C@H](O)CC3)c2n1
inhibition [1]: 100%

CCC[C@H](C)Nc1ncc2c(-c3ccc(CN4C5CCC4CC5)cc3)cn([C@H]3CC[C@H](O)CC3)c2n1
half-life [2]: 1.8 h | Cmax [3]: 0.1 µM | AUC(0-t) [4]: 0.28 µM·h | clearance [5]: 302 mL/min/kg

CCC[C@H](C)Nc1ncc2c(-c3ccc(CNCCN(CC)CC)cc3)cn([C@H]3CC[C@H](O)CC3)c2n1
half-life [2]: 3.65 h | Cmax [3]: 1.7 µM | AUC(0-t) [4]: 1.2 µM·h | clearance [5]: 54 mL/min/kg

CCC[C@H](C)Nc1ncc2c(-c3ccnc(N4CCNCC4)c3)cn([C@H]3CC[C@H](O)CC3)c2n1
half-life [2]: 2.6 h | Cmax [3]: 3.5 µM | AUC(0-t) [4]: 1.5 µM·h | clearance [5]: 55 mL/min/kg

CCC[C@H](C)Nc1ncc2c(-c3ccc(S(=O)(=O)N4CCN(C)CC4)cc3F)cn([C@H]3CC[C@H](O)CC3)c2n1
half-life [2]: 0.65 h | Cmax [3]: 6.5 µM | AUC(0-t) [4]: 1.6 µM·h | clearance [5]: 50 mL/min/kg

CCC[C@H](C)Nc1ncc2c(-c3cnn(C4CCNCC4)c3)cn([C@H]3CC[C@H](O)CC3)c2n1
half-life [2]: 2.1 h | Cmax [3]: 13.8 µM | AUC(0-t) [4]: 2.8 µM·h | clearance [5]: 32 mL/min/kg

CCC[C@H](C)Nc1ncc2c(-c3ccc(CN4CCCN(C)CC4)cc3)cn([C@H]3CC[C@H](O)CC3)c2n1
half-life [2]: 3 h | Cmax [3]: 5.2 µM | AUC(0-t) [4]: 2.7 µM·h | clearance [5]: 29 mL/min/kg | bioavailability [6]: 15% | Cmax [7]: 0.061 µM | Cmax [8]: 0.6 µM | half-life [9]: 1.43 h | IC50 [10]: 3.6 nM | IC50 [11]: 8.4 nM | IC50 [12]: > 100 nM | IC50 [13]: 47 nM | IC50 [14]: > 100 nM | IC50 [15]: > 100 nM | Tmax [16]: 5 min | half-life [17]: 3 h | inhibition at 30 mg/kg (Mus musculus): 75%

CCC[C@H](C)Nc1ncc2c(-c3ccc(CN4CCOCC4)cc3)cn([C@H]3CC[C@H](O)CC3)c2n1
half-life [2]: 1.4 h | Cmax [3]: 8.6 µM | AUC(0-t) [4]: 2.2 µM·h | clearance [5]: 41 mL/min/kg
